Assay results published in ChEMBL document CHEMBL2203264, “Optimization of imidazo[4,5-b]pyridine-based kinase inhibitors: identification of a dual FLT3/Aurora kinase inhibitor as an orally bioavailable preclinical development candidate for the treatment of acute myeloid leukemia” (J Med Chem, 2012).
pIC50, pKd: −log10 of the molar value.

What was measured:
[1] = Metabolic stability in mouse liver microsomes assessed as parent compound metabolism after 30 mins by LC-MS analysis; type: ADME, Microsome; details: read-out: Drug metabolism
Procedure, shortened: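 Male CD1 mouse liver microsomes (1 mg/mL protein) incubated with 10 μM compound plus NADPH 1 mM, UDPGA 2.5 mM and MgCl2 3 mM in 10 mM PBS at 37 °C for 0 and 30 min. NADPH/UDPGA-free controls included. LC–MS quantitation of remaining compound; reported as percent parent metabolized after 30 min.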

[2] = Binding affinity to FLT3 ITD mutant
Aurora kinase A = target: T1, Aurora kinase A (Homo sapiens, UniProt O14965); experiment: Inhibition of GST-tagged human Aurora A kinase expressed in baculovirus system
T1 sequence (O14965 whole entry): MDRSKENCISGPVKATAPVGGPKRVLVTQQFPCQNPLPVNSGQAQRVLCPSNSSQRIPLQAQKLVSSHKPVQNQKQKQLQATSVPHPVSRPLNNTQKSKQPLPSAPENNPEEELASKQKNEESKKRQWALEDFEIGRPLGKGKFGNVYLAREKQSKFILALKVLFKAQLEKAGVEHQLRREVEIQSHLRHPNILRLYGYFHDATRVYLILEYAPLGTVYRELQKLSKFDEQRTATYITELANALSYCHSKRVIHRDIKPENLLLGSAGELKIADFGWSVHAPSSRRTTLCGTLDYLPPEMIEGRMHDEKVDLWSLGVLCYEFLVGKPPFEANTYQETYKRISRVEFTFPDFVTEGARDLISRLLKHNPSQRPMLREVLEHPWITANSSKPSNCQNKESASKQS

[3] = target: Voltage-gated inwardly rectifying potassium channel KCNH2 (Homo sapiens, UniProt Q12809); experiment: Inhibition of human ERG by cell-based electrophysiology assay
[4] = target: T2, Receptor-type tyrosine-protein kinase FLT3 (Homo sapiens, UniProt P36888)
T2 sequence (P36888 whole entry): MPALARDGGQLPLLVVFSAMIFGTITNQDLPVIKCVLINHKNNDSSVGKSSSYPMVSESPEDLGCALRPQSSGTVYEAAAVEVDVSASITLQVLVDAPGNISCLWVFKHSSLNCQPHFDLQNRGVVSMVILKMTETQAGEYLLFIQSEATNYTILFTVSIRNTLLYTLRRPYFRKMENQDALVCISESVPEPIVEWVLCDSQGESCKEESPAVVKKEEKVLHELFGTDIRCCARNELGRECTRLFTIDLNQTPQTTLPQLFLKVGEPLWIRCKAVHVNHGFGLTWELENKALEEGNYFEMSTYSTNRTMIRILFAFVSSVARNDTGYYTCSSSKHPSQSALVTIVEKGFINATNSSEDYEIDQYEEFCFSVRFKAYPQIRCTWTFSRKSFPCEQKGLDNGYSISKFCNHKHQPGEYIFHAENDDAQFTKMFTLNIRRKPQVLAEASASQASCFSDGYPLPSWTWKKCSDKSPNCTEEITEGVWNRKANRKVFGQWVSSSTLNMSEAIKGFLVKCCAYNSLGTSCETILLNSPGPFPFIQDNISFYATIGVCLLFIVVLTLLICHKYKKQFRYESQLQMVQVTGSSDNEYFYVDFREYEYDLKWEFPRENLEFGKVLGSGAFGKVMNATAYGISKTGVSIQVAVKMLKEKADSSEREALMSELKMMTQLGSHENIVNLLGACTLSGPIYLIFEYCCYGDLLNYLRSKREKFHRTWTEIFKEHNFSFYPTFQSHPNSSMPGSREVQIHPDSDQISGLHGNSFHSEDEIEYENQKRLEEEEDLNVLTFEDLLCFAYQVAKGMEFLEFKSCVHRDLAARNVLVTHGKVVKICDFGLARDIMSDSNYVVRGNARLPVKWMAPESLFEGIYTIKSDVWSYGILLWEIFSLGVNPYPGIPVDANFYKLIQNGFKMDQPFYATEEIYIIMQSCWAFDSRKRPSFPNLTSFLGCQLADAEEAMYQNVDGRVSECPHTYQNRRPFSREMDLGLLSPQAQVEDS

[5] = Metabolic stability in human liver microsomes assessed as parent compound metabolism after 30 mins by LC-MS analysis; type: ADME, Microsome; details: read-out: Drug metabolism
Procedure, shortened: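 Test compound at 10 μM with pooled mixed-gender human liver microsomes (1 mg/mL protein), NADPH 1 mM, UDPGA 2.5 mM and MgCl2 3 mM in 10 mM PBS at 37 °C for 0 and 30 min. Controls omit NADPH/UDPGA. Compound remaining measured by LC–MS; reported as percent of parent metabolized at 30 min.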

SW-620 = experiment: cells; details: Homo sapiens, SW-620, 72 h
hERG (KCNH2) = hERG (KCNH2) (Homo sapiens, UniProt Q12809); experiment: Inhibition of human ERG at 10 uM by cell-based electrophysiology assay
hERG (KCNH2), sequence (Q12809 whole entry): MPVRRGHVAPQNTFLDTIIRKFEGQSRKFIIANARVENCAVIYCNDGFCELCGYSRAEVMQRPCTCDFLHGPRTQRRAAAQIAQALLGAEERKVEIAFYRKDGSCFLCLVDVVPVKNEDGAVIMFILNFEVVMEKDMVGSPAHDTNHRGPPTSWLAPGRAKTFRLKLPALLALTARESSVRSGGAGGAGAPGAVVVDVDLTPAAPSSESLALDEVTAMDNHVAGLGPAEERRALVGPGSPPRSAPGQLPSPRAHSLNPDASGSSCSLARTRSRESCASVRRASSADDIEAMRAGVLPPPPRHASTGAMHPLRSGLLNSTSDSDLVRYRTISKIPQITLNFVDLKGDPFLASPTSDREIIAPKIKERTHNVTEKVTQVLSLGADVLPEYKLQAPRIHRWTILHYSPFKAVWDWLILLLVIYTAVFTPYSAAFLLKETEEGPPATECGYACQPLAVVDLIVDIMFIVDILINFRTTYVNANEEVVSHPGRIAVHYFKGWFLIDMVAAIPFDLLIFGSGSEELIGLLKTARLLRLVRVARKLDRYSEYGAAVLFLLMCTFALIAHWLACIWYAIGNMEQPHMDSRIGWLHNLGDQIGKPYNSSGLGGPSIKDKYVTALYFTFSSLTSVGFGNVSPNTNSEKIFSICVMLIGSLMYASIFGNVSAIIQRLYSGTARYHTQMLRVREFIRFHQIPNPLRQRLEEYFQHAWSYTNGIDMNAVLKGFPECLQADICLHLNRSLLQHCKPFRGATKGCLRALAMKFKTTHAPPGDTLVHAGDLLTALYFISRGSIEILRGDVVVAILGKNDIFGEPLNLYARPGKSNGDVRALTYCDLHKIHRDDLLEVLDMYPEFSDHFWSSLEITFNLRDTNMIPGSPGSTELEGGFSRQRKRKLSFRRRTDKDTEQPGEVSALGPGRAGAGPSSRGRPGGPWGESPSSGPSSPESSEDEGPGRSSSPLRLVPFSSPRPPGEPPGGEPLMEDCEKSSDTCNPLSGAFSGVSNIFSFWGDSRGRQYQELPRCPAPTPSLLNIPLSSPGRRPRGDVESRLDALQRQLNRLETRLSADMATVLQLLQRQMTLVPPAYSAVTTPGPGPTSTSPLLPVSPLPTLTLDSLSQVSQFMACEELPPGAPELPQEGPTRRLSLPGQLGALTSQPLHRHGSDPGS

Voltage-gated inwardly rectifying potassium channel KCNH2, sequence (Q12809 whole entry): as above

Cc1cc(CN2CCN(c3c(Cl)cnc4[nH]c(-c5cn(C)nc5C)nc34)CC2)no1
metabolised at 0.5 h [1]: 48%
pKd [2]: 8.00
pIC50 (Aurora kinase A): 7.89
pIC50 [3]: 5.20
pKd [4]: 8.62
metabolised at 0.5 h [5]: 38%
GI50 (SW-620): 597 nM

Cc1cc(CN2CCN(c3c(Cl)cnc4nc(-c5ccc(N6CCN(C)CC6)c(F)c5)[nH]c34)CC2)no1
metabolised at 0.5 h [1]: 20%
pIC50 (Aurora kinase A): 7.96
inhibition at 10 µM (hERG (KCNH2)): 37%
metabolised at 0.5 h [5]: 68%
GI50 (SW-620): 380 nM

Cc1nn(C)cc1-c1nc2ncc(Cl)c(N3CCN(Cc4nonc4C)CC3)c2[nH]1
metabolised at 0.5 h [1]: 91%
pIC50 (Aurora kinase A): 8.22
inhibition at 10 µM (hERG (KCNH2)): 50%
metabolised at 0.5 h [5]: 54%
GI50 (SW-620): 250 nM

Cc1cc(CN2CCN(c3c(Cl)cnc4nc(-c5ccn(C)n5)[nH]c34)CC2)no1
pIC50 (Aurora kinase A): 6.93
GI50 (SW-620): 2600 nM

Cc1cc(CN2CCN(c3c(Cl)cnc4nc(-c5ccc(N6CCN(C)CC6)cc5)[nH]c34)CC2)no1
metabolised at 0.5 h [1]: 25%
metabolised at 0.5 h [5]: 89%
GI50 (SW-620): 570 nM

Cc1cc(CN2CCN(c3c(Cl)cnc4nc(-c5cccc(CN(C)C)c5)[nH]c34)CC2)no1
metabolised at 0.5 h [1]: 29%
pIC50 (Aurora kinase A): 7.27
inhibition at 10 µM (hERG (KCNH2)): 85%
metabolised at 0.5 h [5]: 36%
GI50 (SW-620): 840 nM

Cc1cc(CN2CCN(c3c(Cl)cnc4nc(-c5cccc(CN6CCOCC6)c5)[nH]c34)CC2)no1
metabolised at 0.5 h [1]: 69%
pIC50 (Aurora kinase A): 7.33
inhibition at 10 µM (hERG (KCNH2)): 15%
metabolised at 0.5 h [5]: 71%
GI50 (SW-620): 113 nM

Cc1cc(CN2CCN(c3c(Cl)cnc4[nH]c(-c5cnn(C(C)C)c5)nc34)CC2)no1
metabolised at 0.5 h [1]: 30%
pIC50 (Aurora kinase A): 7.46
inhibition at 10 µM (hERG (KCNH2)): 71%
metabolised at 0.5 h [5]: 17%
GI50 (SW-620): 2220 nM

Cc1cc(CN2CCN(c3c(Cl)cnc4[nH]c(-c5cnn(CC(F)F)c5)nc34)CC2)no1
metabolised at 0.5 h [1]: 12%
pIC50 (Aurora kinase A): 7.35
inhibition at 10 µM (hERG (KCNH2)): 82%
metabolised at 0.5 h [5]: 0%
GI50 (SW-620): 1600 nM

Cc1cc(CN2CCN(c3c(Cl)cnc4[nH]c(-c5cnn(C)c5)nc34)CC2)no1
pKd [2]: 7.18
pIC50 (Aurora kinase A): 7.35
pKd [4]: 7.92
GI50 (SW-620): 1800 nM

Cc1cc(CN2CCN(c3c(Cl)cnc4[nH]c(-c5cccc(OCCN(C)C)c5)nc34)CC2)no1
metabolised at 0.5 h [1]: 23%
pIC50 (Aurora kinase A): 6.89
inhibition at 10 µM (hERG (KCNH2)): 88%
metabolised at 0.5 h [5]: 18%
GI50 (SW-620): 850 nM

Cc1cc(CN2CCN(c3c(Cl)cnc4nc(-c5ccnn5C)[nH]c34)CC2)no1
pIC50 (Aurora kinase A): 6.83
GI50 (SW-620): 3190 nM

Cc1cc(CN2CCN(c3c(Cl)cnc4[nH]c(-c5ccc(N6CCN(C)CC6)cc5F)nc34)CC2)no1
metabolised at 0.5 h [1]: 65%
pIC50 (Aurora kinase A): 7.06
inhibition at 10 µM (hERG (KCNH2)): 81%
metabolised at 0.5 h [5]: 99%
GI50 (SW-620): 7500 nM

Cc1cc(CN2CCN(c3c(Br)cnc4[nH]c(-c5ccc(N6CCOCC6)cc5)nc34)CC2)no1
metabolised at 0.5 h [1]: 50%
pIC50 (Aurora kinase A): 8.15
metabolised at 0.5 h [5]: 99%
GI50 (SW-620): 860 nM

Cc1cc(CN2CCN(c3c(Br)cnc4[nH]c(-c5cncn5C)nc34)CC2)no1
pKd [2]: 7.21
pIC50 (Aurora kinase A): 7.82
pKd [4]: 7.85
GI50 (SW-620): 2180 nM

Cc1nn(C)cc1-c1nc2ncc(Cl)c(N3CCN(Cc4cnccn4)CC3)c2[nH]1
metabolised at 0.5 h [1]: 99%
pIC50 (Aurora kinase A): 7.57
inhibition at 10 µM (hERG (KCNH2)): 23%
metabolised at 0.5 h [5]: 76%
GI50 (SW-620): 1090 nM

CC(=O)N1CCN(c2ccc(-c3nc4ncc(Br)c(N5CCN(Cc6cc(C)on6)CC5)c4[nH]3)cc2)CC1
metabolised at 0.5 h [1]: 25%
pIC50 (Aurora kinase A): 8.05
inhibition at 10 µM (hERG (KCNH2)): 92%
metabolised at 0.5 h [5]: 94%
GI50 (SW-620): 758 nM

CCN1CCN(c2ccc(-c3nc4c(N5CCN(Cc6cc(C)on6)CC5)c(Cl)cnc4[nH]3)cc2)CC1
metabolised at 0.5 h [1]: 37%
pIC50 (Aurora kinase A): 8.22
inhibition at 10 µM (hERG (KCNH2)): 68%
metabolised at 0.5 h [5]: 72%
GI50 (SW-620): 461 nM

Cc1cc(CN2CCN(c3c(Cl)cnc4[nH]c(-c5cccc(N6CCN(C)CC6)c5)nc34)CC2)no1
metabolised at 0.5 h [1]: 40%
pKd [2]: 7.59
pIC50 (Aurora kinase A): 7.59
pIC50 [3]: 5.02
pKd [4]: 8.27
metabolised at 0.5 h [5]: 24%
GI50 (SW-620): 667 nM

Cc1cc(CN2CCN(c3c(Cl)cnc4nc(-c5nccn5C)[nH]c34)CC2)no1
pIC50 (Aurora kinase A): 6.25
GI50 (SW-620): 16300 nM

COCCN1CCN(c2ccc(-c3nc4ncc(Br)c(N5CCN(Cc6cc(C)on6)CC5)c4[nH]3)cc2)CC1
metabolised at 0.5 h [1]: 66%
pIC50 (Aurora kinase A): 7.92
inhibition at 10 µM (hERG (KCNH2)): 54%
metabolised at 0.5 h [5]: 69%
GI50 (SW-620): 1000 nM

Cc1cc(CN2CCN(c3c(Br)cnc4nc(-c5csnn5)[nH]c34)CC2)no1
pIC50 (Aurora kinase A): 6.22
GI50 (SW-620): 20000 nM

Cc1nn(C)cc1-c1nc2c(N3CCN(Cc4ncon4)CC3)c(Cl)cnc2[nH]1
metabolised at 0.5 h [1]: 67%
metabolised at 0.5 h [5]: 22%

Cc1nn(C)cc1-c1nc2c(N3CCN(Cc4ncn(C)n4)CC3)c(Cl)cnc2[nH]1
metabolised at 0.5 h [1]: 97%
pIC50 (Aurora kinase A): 7.03
inhibition at 10 µM (hERG (KCNH2)): 14%
metabolised at 0.5 h [5]: 24%
GI50 (SW-620): 3140 nM

Cc1nc(CN2CCN(c3c(Cl)cnc4[nH]c(-c5cn(C)nc5C)nc34)CC2)no1
metabolised at 0.5 h [1]: 58%
metabolised at 0.5 h [5]: 20%

Cc1cc(CN2CCN(c3c(Cl)cnc4[nH]c(-c5ccoc5)nc34)CC2)no1
pIC50 (Aurora kinase A): 7.17
GI50 (SW-620): 6500 nM

Cc1cc(CN2CCN(c3c(Cl)cnc4[nH]c(-c5cn(C)nc5C5CC5)nc34)CC2)no1
metabolised at 0.5 h [1]: 80%
pIC50 (Aurora kinase A): 8.40
metabolised at 0.5 h [5]: 64%

Cc1cc(CN2CCN(c3c(Br)cnc4nc(-c5nc(C)oc5C)[nH]c34)CC2)no1
pIC50 (Aurora kinase A): 5.66
GI50 (SW-620): 4570 nM

Cc1nn(C)cc1-c1nc2c(N3CCN(Cc4cncnc4)CC3)c(Cl)cnc2[nH]1
metabolised at 0.5 h [1]: 78%
pKd [2]: 7.82
pIC50 (Aurora kinase A): 7.66
inhibition at 10 µM (hERG (KCNH2)): 32%
pKd [4]: 8.23
metabolised at 0.5 h [5]: 50%
GI50 (SW-620): 950 nM

Cc1cc(CN2CCN(c3c(Br)cnc4nc(-c5ccc(N6CCN(C)CC6)cc5)[nH]c34)CC2)no1
metabolised at 0.5 h [1]: 36%
pKd [2]: 8.31
inhibition at 10 µM (hERG (KCNH2)): 75%
pKd [4]: 8.92
metabolised at 0.5 h [5]: 86%

Cc1cc(CN2CCN(c3c(Cl)cnc4nc(-c5cc(C)on5)[nH]c34)CC2)no1
pIC50 (Aurora kinase A): 6.36
GI50 (SW-620): 1150 nM

CCn1cc(-c2nc3ncc(Cl)c(N4CCN(Cc5cc(C)on5)CC4)c3[nH]2)cn1
metabolised at 0.5 h [1]: 16%
pIC50 (Aurora kinase A): 7.39
inhibition at 10 µM (hERG (KCNH2)): 51%
metabolised at 0.5 h [5]: 22%
GI50 (SW-620): 2180 nM
